Source: ChEMBL document CHEMBL4765431, “Novel phthalide derivatives: Synthesis and anti-inflammatory activity in vitro and in vivo” (Eur J Med Chem, 2020)
Active and inactive are the calls of the source. No cut-off for these calls is given here.

Assays:
RAW264.7 [1] = experiment: Cytotoxicity against mouse RAW264.7 cells assessed as reduction in cell viability incubated for 24 hrs in presence of LPS by MTT assay; type: cell-based; conditions: RAW264.7, 24 h
RAW264.7 [2] = experiment: Antiinflammatory activity in mouse RAW264.7 cells assessed as inhibition of LPS-induced nitric oxide production preincubated for 1 hr followed by LPS stimulation and measured after 24 hrs by Griess reagent-based assay; type: functional, cell-based
RAW264.7 [3] = experiment: Antiinflammatory activity in mouse RAW264.7 cells assessed as inhibition of LPS-induced nitric oxide production at 10 uM preincubated for 1 hr followed by LPS stimulation and measured after 24 hrs by Griess reagent-based assay relative to control; type: functional; conditions: time 25 hrs
In short: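 RAW264.7 cells (7 × 10^4/well, used 24 h after seeding) in DMEM with 10% heat-inactivated FBS, 37 °C, 5% CO2. Pretreated 1 h with compound (10 µM screen; 0.625–10 µM dose series), then LPS 0.5 µg/mL for 24 h. Supernatant mixed 1:1 with Griess reagent, 15 min at room temperature, absorbance read at […].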

RAW264.7 [4] = experiment: Cytotoxicity against mouse RAW264.7 cells assessed as reduction in cell viability at 20 uM incubated for 24 hrs by MTT assay; type: cell-based; conditions: raw264.7, 24 h
In short: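 RAW264.7 cells (1 × 10^4/well, used 24 h after seeding) exposed to 20 µM for 24 h. MTT (5 mg/mL stock) added for 4 h, supernatant removed, crystals dissolved in DMSO with 10–15 min shaking, absorbance at 492 nm.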

RAW264.7 [5] = experiment: Cytotoxicity against mouse RAW264.7 cells assessed as reduction in cell viability incubated for 24 hrs in absence of LPS by MTT assay; type: cell-based; conditions: RAW264.7, 24 h
Rattus norvegicus [6] = experiment: Antiarthritic activity in Sprague-Dawley rat model of CFA-induced arthritis assessed as intact joint cavity at 60 mg/kg, ig administered daily for 28 days starting from 14 days post-immunization and measured every 3 days by H and E staining based histopathological analysis; type: functional, organism-based; conditions: time 28.0 day
Rattus norvegicus [7] = experiment: Antiarthritic activity in Sprague-Dawley rat model of arthritis assessed as decrease in CFA-induced synovial hyperplasia at 60 mg/kg, ig administered daily for 28 days starting from 14 days post-immunization and measured every 3 days by H and E staining based histopathological analysis; type: functional, organism-based; conditions: time 28.0 day

Structure (SMILES)	IC50 (RAW264.7 [1])	IC50 (RAW264.7 [2])	inhibition at 10 µM (RAW264.7 [3])	Activity (RAW264.7 [4])	IC50 (RAW264.7 [5])	Activity (Rattus norvegicus [6])	Activity (Rattus norvegicus [7])
COc1cc(OC)c2c(c1)C(C(O)c1ccc(OCc3ccc(Cl)cc3)cc1)OC2=O (stereo unspecified)	> 40 µM	4.32 µM	75.1%	Non-Toxic	> 40 µM	–	–
COCCCCOc1ccc(C(O)C2OC(=O)c3c(OC)cc(OC)cc32)cc1 (stereo unspecified)	> 40 µM	8.21 µM	50.3%	Non-Toxic	> 40 µM	–	–
COc1ccc(C(O)C2OC(=O)c3c(OC)cc(OC)cc32)cc1 (stereo unspecified)	> 40 µM	> 10 µM	38.7%	Non-Toxic	> 40 µM	–	–
COc1cc(OC)c2c(c1)C(C(O)c1ccc(OCc3ccc(OC(F)(F)F)cc3)cc1)OC2=O (stereo unspecified)	> 40 µM	8.14 µM	62.8%	Non-Toxic	> 40 µM	–	–
Cc1noc(CC2OC(=O)c3ccccc32)n1 (stereo unspecified)	> 40 µM	> 10 µM	24.3%	Non-Toxic	> 40 µM	–	–
O=C1OC(Cc2nc(Cc3ccccc3)no2)c2ccccc21 (stereo unspecified)	> 40 µM	> 10 µM	25.1%	Non-Toxic	> 40 µM	–	–
COc1cc(OC)c2c(c1)C(C(O)c1ccc(OCc3ccccc3)cc1)OC2=O (stereo unspecified)	> 40 µM	> 10 µM	41.2%	Non-Toxic	> 40 µM	–	–
CCOc1ccc(C(O)C2OC(=O)c3c(OC)cc(OC)cc32)cc1 (stereo unspecified)	> 40 µM	> 10 µM	43.2%	Non-Toxic	> 40 µM	–	–
COc1cc(OC)c2c(c1)C(C(O)c1ccc(OCc3ccc(C)cc3)cc1)OC2=O (stereo unspecified)	> 40 µM	3.12 µM	82.1%	Non-Toxic	> 40 µM	–	–
COc1cc(OC)c2c(c1)C(C(O)c1ccc(OCCOc3ccccc3)cc1)OC2=O (stereo unspecified)	> 40 µM	> 10 µM	41.2%	Non-Toxic	> 40 µM	–	–
COc1cc(OC)c2c(c1)C(C(O)c1ccc(O)cc1)OC2=O (stereo unspecified)	> 40 µM	> 10 µM	46.1%	Non-Toxic	> 40 µM	–	–
COc1cc(OC)c2c(c1)C(C(O)c1ccc(OCc3ccc(OC(F)F)cc3)cc1)OC2=O (stereo unspecified)	> 40 µM	5.03 µM	67.6%	Non-Toxic	> 40 µM	–	–
O=C1OC(Cc2nc(-c3ccccc3)no2)c2ccccc21 (stereo unspecified)	> 40 µM	> 10 µM	13%	Non-Toxic	> 40 µM	–	–
COC1=C[C@@H]2[C@@H]3Cc4ccc(OC)c(O)c4[C@]2(CCN3C)CC1=O	–	–	–	–	–	Active	Active
COCCOc1ccc(C(O)C2OC(=O)c3c(OC)cc(OC)cc32)cc1 (stereo unspecified)	> 40 µM	> 10 µM	41.4%	Non-Toxic	> 40 µM	–	–
COc1cc(OC)c2c(c1)C(C(O)c1ccc(OCc3ccc(Br)cc3)cc1)OC2=O (stereo unspecified)	> 40 µM	6.53 µM	68.1%	Non-Toxic	> 40 µM	–	–

Structure (SMILES)	IC50 (RAW264.7 [1])	IC50 (RAW264.7 [2])	inhibition at 10 µM (RAW264.7 [3])	Activity (RAW264.7 [4])	IC50 (RAW264.7 [5])	Activity (Rattus norvegicus [6])	Activity (Rattus norvegicus [7])
COc1cc(OC)c2c(c1)/C(=C/c1ccc(OCc3ccc(F)cc3)cc1)OC2=O	> 40 µM	> 10 µM	48.2%	Non-Toxic	> 40 µM	–	–
COCCCOc1ccc(C(O)C2OC(=O)c3c(OC)cc(OC)cc32)cc1 (stereo unspecified)	> 40 µM	1.26 µM	89.5%	Non-Toxic	> 40 µM	–	–
O=C1OC(Cc2nc(-c3ccc(-c4ccccc4)cc3)no2)c2ccccc21 (stereo unspecified)	> 40 µM	> 10 µM	25.2%	Non-Toxic	> 40 µM	–	–
O=C1OC(Cc2nc(-c3ccc(Oc4ccccc4)cc3)no2)c2ccccc21 (stereo unspecified)	> 40 µM	> 10 µM	10%	Non-Toxic	> 40 µM	–	–
COc1ccc(/C=C2\OC(=O)c3c(OC)cc(OC)cc32)cc1	> 40 µM	> 10 µM	36.3%	Non-Toxic	> 40 µM	–	–
COc1cc(OC)c2c(c1)C(C(O)c1ccc(OCC(C)C)cc1)OC2=O (stereo unspecified)	> 40 µM	> 10 µM	48.6%	Non-Toxic	> 40 µM	–	–
C=CCCOc1ccc(C(O)C2OC(=O)c3c(OC)cc(OC)cc32)cc1 (stereo unspecified)	> 40 µM	1.33 µM	87.2%	Non-Toxic	> 40 µM	–	–
COc1cc(OC)c2c(c1)C(C(O)c1ccc(OCC3CCCCC3)cc1)OC2=O (stereo unspecified)	> 40 µM	> 10 µM	27.4%	Non-Toxic	> 40 µM	–	–
CCOCCOc1ccc(C(O)C2OC(=O)c3c(OC)cc(OC)cc32)cc1 (stereo unspecified)	> 40 µM	> 10 µM	42.9%	Non-Toxic	> 40 µM	–	–
CCCCCCOc1ccc(C(O)C2OC(=O)c3c(OC)cc(OC)cc32)cc1 (stereo unspecified)	> 40 µM	5.36 µM	62.2%	Non-Toxic	> 40 µM	–	–
CCCOc1ccc(C(O)C2OC(=O)c3c(OC)cc(OC)cc32)cc1 (stereo unspecified)	> 40 µM	9.26 µM	53.2%	Non-Toxic	> 40 µM	–	–
COc1cc(OC)c2c(c1)C(C(O)c1ccc(OCc3ccc(C#N)cc3)cc1)OC2=O (stereo unspecified)	> 40 µM	7.36 µM	60.8%	Non-Toxic	> 40 µM	–	–
CCCCOc1ccc(C(O)C2OC(=O)c3c(OC)cc(OC)cc32)cc1 (stereo unspecified)	> 40 µM	1.8 µM	83.7%	Non-Toxic	> 40 µM	–	–
COc1cc(OC)c2c(c1)/C(=C/c1ccc(OCc3ccccc3)cc1)OC2=O	> 40 µM	> 10 µM	44.3%	Non-Toxic	> 40 µM	–	–
COc1ccc2c(c1)c(CC(=O)O)c(C)n2C(=O)c1ccc(Cl)cc1 [INDOMETHACIN]	> 40 µM	> 10 µM	61.6%	–	> 40 µM	–	–
